Laboratory results taken from ChEMBL document CHEMBL1828541, “New aporphinoid 5-HT2A and α1A antagonists via structural manipulations of nantenine” (Bioorg Med Chem, 2011).

Tests used:
Type in all cases: functional, cell-based
[1] = target: T1, Alpha-1A adrenergic receptor (Homo sapiens) (UniProt P35348); assay: Antagonist activity at human alpha1A receptor assessed as inhibition of intracellular calcium mobilization by FLIPR assay
T1 sequence (whole entry): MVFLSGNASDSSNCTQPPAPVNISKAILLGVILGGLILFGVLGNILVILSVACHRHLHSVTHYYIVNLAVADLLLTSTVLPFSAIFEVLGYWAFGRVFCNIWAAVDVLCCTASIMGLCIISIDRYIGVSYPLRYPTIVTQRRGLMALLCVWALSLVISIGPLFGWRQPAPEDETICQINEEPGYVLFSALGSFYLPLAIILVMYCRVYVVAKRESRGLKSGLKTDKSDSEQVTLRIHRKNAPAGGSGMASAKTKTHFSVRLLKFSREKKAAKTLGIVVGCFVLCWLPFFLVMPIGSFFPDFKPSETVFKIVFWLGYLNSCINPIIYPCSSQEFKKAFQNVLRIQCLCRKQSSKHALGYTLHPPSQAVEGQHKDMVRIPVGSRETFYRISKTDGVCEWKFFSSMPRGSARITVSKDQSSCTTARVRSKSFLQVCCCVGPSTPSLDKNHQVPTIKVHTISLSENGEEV
Summary of the method: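 Human α1A-adrenergic receptor, FLIPR Tetra calcium-mobilization assay with a calcium-sensitive fluorescent dye. Ke was derived from agonist concentration-response EC50 shifts by a single antagonist concentration, using Ke = [L]/(DR-1) as for the 5-HT2A set.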

[2] = target: 5-hydroxytryptamine receptor 2A (Homo sapiens) (UniProt P28223); assay: Antagonist activity at human 5-HT2A receptor assessed as inhibition of intracellular calcium mobilization by FLIPR assay
5-hydroxytryptamine receptor 2A (Homo sapiens), sequence (P28223 whole entry): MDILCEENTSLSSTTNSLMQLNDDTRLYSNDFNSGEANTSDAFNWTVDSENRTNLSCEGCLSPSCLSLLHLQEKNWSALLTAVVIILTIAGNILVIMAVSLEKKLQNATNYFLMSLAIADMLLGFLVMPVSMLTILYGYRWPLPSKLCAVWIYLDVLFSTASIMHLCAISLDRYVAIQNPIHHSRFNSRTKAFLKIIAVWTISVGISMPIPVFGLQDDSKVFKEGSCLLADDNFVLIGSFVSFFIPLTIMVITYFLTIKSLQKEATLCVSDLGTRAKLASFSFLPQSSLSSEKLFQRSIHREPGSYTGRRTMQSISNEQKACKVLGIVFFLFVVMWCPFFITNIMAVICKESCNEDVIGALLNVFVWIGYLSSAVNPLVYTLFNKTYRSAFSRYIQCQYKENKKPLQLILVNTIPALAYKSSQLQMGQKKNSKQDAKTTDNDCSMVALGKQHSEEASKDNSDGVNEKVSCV
Summary of the method: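 FLIPR Tetra calcium-dye assay at human 5-HT2A. Compounds without intrinsic activity that inhibited the fluorescence rise to the EC80 of 5-HT by at least 50% at 10 μM went on to Ke determination. For this, an 8-point half-log 5-HT concentration-response curve was run with and without a single antagonist concentration. Ke = [L]/(DR-1), where DR = A'/A (ratio of 5-HT EC50s).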

[3] = target: 5-hydroxytryptamine receptor 2A (Homo sapiens) (UniProt P28223); assay: Agonist activity at human 5-HT2A receptor assessed as intracellular calcium mobilization at 10 uM by FLIPR assay
Summary of the method: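 Multi-well FLIPR Tetra screen at 10 μM for intrinsic activity at human 5-HT2A receptor. Read-out is receptor-mediated mobilization of internal calcium, detected with a calcium-sensitive fluorescent dye.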

CCC(CC)COc1c(OC)cc2c3c1-c1cc4c(cc1CC3N(C)CC2)OCO4 (centres undefined)
Ke [1]: > 10000 nM | Ke [2]: 806 nM

C=CCOc1c(OC)cc2c3c1-c1cc4c(cc1CC3N(C)CC2)OCO4 (racemic)
Ke [1]: > 10000 nM | Ke [2]: 70 nM

CCCCCCOc1c(OC)cc2c3c1-c1cc4c(cc1CC3N(C)CC2)OCO4 (racemic)
Ke [1]: > 10000 nM | Ke [2]: 71 nM

CCCCCN1CCc2cc(OC)c(OC)c3c2C1Cc1cc2c(cc1-3)OCO2 (racemic)
Ke [1]: 720 nM | Ke [2]: > 10000 nM

CCCCCOc1cc2c3c(c1OC)-c1cc4c(cc1CC3N(C)CC2)OCO4 (racemic)
Ke [1]: 449 nM | Ke [2]: > 10000 nM

CCCCN1CCc2cc(OC)c(OC)c3c2C1Cc1cc2c(cc1-3)OCO2 (racemic)
Ke [1]: 210 nM | Ke [2]: > 10000 nM

CCCCOc1cc2c3c(c1OC)-c1cc4c(cc1CC3N(C)CC2)OCO4 (racemic)
Ke [1]: 234 nM | Ke [2]: 943 nM

CCCN1CCc2cc(OC)c(OC)c3c2C1Cc1cc2c(cc1-3)OCO2 (racemic)
Ke [1]: 38 nM | Ke [2]: > 10000 nM

CCCOc1cc2c3c(c1OC)-c1cc4c(cc1CC3N(C)CC2)OCO4 (racemic)
Ke [1]: 133 nM | Ke [2]: 389 nM

CCN1CCc2cc(OC)c(OC)c3c2C1Cc1cc2c(cc1-3)OCO2 (racemic)
Ke [1]: 26 nM

CCOc1cc2c3c(c1OC)-c1cc4c(cc1CC3N(C)CC2)OCO4 (racemic)
Ke [1]: 52 nM | Ke [2]: 378 nM

COc1c(Br)c2c3c(c1OC)-c1c(Br)c4c(c(Br)c1CC3N(C)CC2)OCO4 (racemic)
Ke [1]: > 10000 nM | Ke [2]: 43 nM

COc1c(Br)c2c3c(c1OC)-c1cc4c(cc1CC3N(C)CC2)OCO4 (racemic)
Ke [1]: > 10000 nM | Ke [2]: 53 nM

COc1c(OCC2CC2)cc2c3c1-c1cc4c(cc1CC3N(C)CC2)OCO4 (racemic)
Ke [1]: 195 nM | Ke [2]: 484 nM

COc1c(OCc2ccccc2)cc2c3c1-c1cc4c(cc1CC3N(C)CC2)OCO4 (racemic)
Ke [1]: 1920 nM | Ke [2]: 154 nM

COc1cc2c3c(c1OC)-c1cc4c(cc1CC3N(C)CC2)OCO4 (racemic)
Ke [1]: 36 nM

COc1cc2c3c(c1OC)-c1cc4c(cc1CC3N(CC1CC1)CC2)OCO4 (racemic)
Ke [1]: 319 nM | Ke [2]: > 10000 nM

COc1cc2c3c(c1OCC(C)C)-c1cc4c(cc1CC3N(C)CC2)OCO4 (racemic)
Ke [1]: > 10000 nM | Ke [2]: 367 nM

COc1cc2c3c(c1OCC1CCC1)-c1cc4c(cc1CC3N(C)CC2)OCO4 (racemic)
Ke [1]: > 10000 nM | Emax [3]: 25%

COc1cc2c3c(c1OCC1CCCC1)-c1cc4c(cc1CC3N(C)CC2)OCO4 (racemic)
Ke [1]: > 10000 nM | Emax [3]: 35%

COc1cc2c3c(c1OCC1CCCCC1)-c1cc4c(cc1CC3N(C)CC2)OCO4 (racemic)
Ke [1]: > 10000 nM | Ke [2]: 1720 nM

COc1cc2c3c(c1OCCC(C)C)-c1cc4c(cc1CC3N(C)CC2)OCO4 (racemic)
Ke [1]: > 10000 nM | Emax [3]: 19%

COc1cc2c3c(c1OCCCO)-c1cc4c(cc1CC3N(C)CC2)OCO4 (racemic)
Ke [1]: > 10000 nM | Ke [2]: 708 nM
